Hits are enriched below; roughly 0.77% of the tested compounds scored in any of these assays.
bIAP activator: bovine intestinal alkaline phosphatase activators, primary screen, biochemical, bovine IAP, CDP-star luminescence; alkaline phosphatase, intestinal [Bos taurus]; purified bovine IAP, 30 min; stronger effect = higher value; fold of DMSO-control signal, blank-subtracted; activation factor at 20 µM; 200,000 compounds, 0.17% hits; AID 1016, 2008;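 active = activation factor of 2 or more at 20 µM, a signal rise over negative controls twice the positive control's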
mIAP act: activators of mouse IAP, primary screen, biochemical, luminescence, uHTS; intestinal alkaline phosphatase [Mus musculus]; muIAP, CDP-Star luminescence, 30 min; stronger effect = higher value; 1 = vehicle-only enzyme signal, 0 = enzyme-free wells; activation factor at 10 µM; 330,000 compounds, 0.24% hits;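 active = activation factor of at least 2 at 20 µM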
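Assay system: mouse IAP enzyme / Compound: DMSO-dissolved test compounds / Timing: 30 min, room temperature / Measured by: luminescence from enzymatic CDP-Star hydrolysis / Control set: DMSO-only wells, enzyme-free buffer wells as negative control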
hIAP block: human IAP inhibitors, primary screen, biochemical, luminescence, uHTS | Intestinal-type alkaline phosphatase (Homo sapiens), P09923 | purified IAP, CDP-Star luminescence, 30 min | inhibition, % at 10 µM | 330,000 compounds, 0.12% hits;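 active = inhibition reaching a set limit with compound at 10 µM in the primary screen, cut at about 35% in these data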;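 also: plate controls were DMSO wells with enzyme for no effect and no-enzyme buffer wells for full effect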
Target sequence (P09923 whole entry, looked up): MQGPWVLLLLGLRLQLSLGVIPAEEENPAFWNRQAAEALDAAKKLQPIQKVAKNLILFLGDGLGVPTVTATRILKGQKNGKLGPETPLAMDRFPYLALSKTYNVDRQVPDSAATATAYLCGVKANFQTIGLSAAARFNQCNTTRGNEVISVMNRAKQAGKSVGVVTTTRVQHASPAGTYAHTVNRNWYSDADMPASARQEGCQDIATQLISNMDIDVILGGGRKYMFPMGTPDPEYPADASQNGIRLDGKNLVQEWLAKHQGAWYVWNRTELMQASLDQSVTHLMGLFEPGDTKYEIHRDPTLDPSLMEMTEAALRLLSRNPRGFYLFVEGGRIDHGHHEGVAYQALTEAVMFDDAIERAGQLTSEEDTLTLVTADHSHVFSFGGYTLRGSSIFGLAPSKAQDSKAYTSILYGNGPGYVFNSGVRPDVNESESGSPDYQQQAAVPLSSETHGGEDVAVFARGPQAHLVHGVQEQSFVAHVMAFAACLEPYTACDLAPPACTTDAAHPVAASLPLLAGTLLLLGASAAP
mIAP inh: inhibitors of mouse IAP, primary screen, biochemical, luminescence, uHTS; 330,000 compounds, 0.2% hits; AID 2806, 2010; inhibition, % at 10 µM; intestinal alkaline phosphatase [Mus musculus]; purified mouse IAP, CDP-Star luminescence, 30 min;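 active = inhibition of at least 40% at 10 µM in the primary screen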;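 also: plate controls were DMSO with enzyme for no effect and no enzyme wells for full effect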
hIAP act: human IAP activators, primary screen, biochemical, luminescence, uHTS; AID 2524, 2010; purified human IAP, CDP-Star luminescence, 30 min; stronger effect = higher value; 1 = vehicle-only enzyme, 0 = enzyme-free background; Intestinal-type alkaline phosphatase (Homo sapiens), P09923; 330,000 compounds, 0.16% hits; activation factor at 10 µM;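 active = activation factor of the enzyme at least 2-fold when tested at 20 µM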
bIAP inh: bovine intestinal alkaline phosphatase inhibitors, primary screen, selectivity assay for TNAP inhibitor project, biochemical, bovine IAP, CDP-star luminescence. AID 1019, 2008. inhibition, % at 20 µM. purified bovine IAP, 30 min. alkaline phosphatase, intestinal [Bos taurus]. 190,000 tested, under 10 active;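 active = over 50% inhibition of intestinal alkaline phosphatase at 20 µM in the single-dose screen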
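test system = bovine IAP enzyme | medium = DEA buffer 100 mM, pH 9.8, with MgCl2 1.0 mM, ZnCl2 0.02 mM | detection = luminescence | dosing = single compound dose of 20 µM, 2% DMSO final | incubation = 30 min reaction at room temperature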
mIAP inh confirm: inhibitors of mouse IAP, confirmation, biochemical, luminescence, single concentration | shares compounds with mIAP inh | purified mouse IAP, CDP-Star luminescence, 30 min | inhibition, % at 10 µM | 11,000 compounds, 4.7% hits | AID 434971, 2010;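 active = inhibition of at least 40% at 10 µM in either of the two replicates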;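 also: plate controls were DMSO wells with enzyme for no effect and buffer wells lacking enzyme for full effect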
The depositor's hits bear a star; i = inactive; nt = no result given.

SMILES	bIAP activator	mIAP act	hIAP block	mIAP inh	hIAP act	bIAP inh	mIAP inh confirm
COc1ccc(Cl)cc1NC(=O)CN(C)C(=O)c1cc(-c2ccncc2)nc2ccccc12	nt	0.956	-9.4	4.4	1.09	nt	nt
Cc1cc(=O)c(C(=O)Nc2ccc(N3CCOCC3)cc2N2CCOCC2)nn1-c1ccccc1Cl	nt	1.01	-3.8	-0.8	1.04	nt	nt
NNC(=O)c1cc(O)c(O)c(O)c1	0.8	0.366	3.3	63.4*	0.967	24.9	71.1*
C#CCOCCOCCOCCNc1nc(N2CCN(C(=O)CCCCCCCCCCNC(=O)[C@H]([C@@H](C)CC)n3cc(CCCCCN)nn3)CC2)nc(N2CCN(C(=O)CCCCCCCCCCNC(=O)[C@H]([C@@H](C)CC)n3cc(CCCCN=C(N)N)nn3)CC2)n1	nt	17.6*	-16.3	i	1.16	nt	i
CN(Cc1ccccc1)C(=O)c1[nH]cnc1C(=O)Nc1ccc(Cl)cc1	nt	0.967	-45.9	3.3	1.46	nt	nt
CN1C(=O)C(=O)/C(=C(/O)c2ccccc2)C1c1ccc(Br)cc1 (configuration not stated)	nt	1.08	3.8	-8.1	0.962	nt	nt
Cc1sc(-n2c(C)cc(/C=C3\SC(=S)NC3=O)c2C)c(C#N)c1C	0.8	0.502	4.6	49.8*	0.954	19.8	63.9*
CC(C)C(OC(=O)C1=Cc2ccccc2OC1)C(=O)NC1CCCC1 (configuration not stated)	0.9	1.06	11.8	-6.5	0.882	7.8	nt
O=C(Nc1ccccc1)Nc1ccccc1Br	1	1.52	-16.5	-52.5	1.17	-1.6	nt
COc1cccc(NC(=S)NCCC(c2ccccc2)c2ccccc2)c1	1.3	6.21*	9.8	i	0.902	-31.6	-252.7
O=C(CNC(=O)N1CC(=O)Nc2ccccc21)NCCc1c[nH]c2ccccc12	nt	0.967	8.6	3.3	0.914	nt	nt
O=C(CSc1ccc(-c2ccc(-n3cccn3)cc2)nn1)Nc1ccccc1F	nt	1.01	-2.3	-1.5	1.02	nt	nt
Cc1cc(/C=C2\SC(=S)NC2=O)c(C)[nH]1	0.9	0.296	26.5	70.4*	0.735	6.5	87.1*
O=C(Nc1ccc(F)c(Cl)c1)Nc1ccc(Cl)cn1	1.1	1.05	0.8	-4.9	0.992	-8.0	nt
CC(C)CC(C(=O)Nc1oc(-c2ccco2)c(-c2ccco2)c1C#N)N1C(=O)c2ccccc2C1=O (configuration not stated)	1	0.551	-11.1	44.9*	1.11	-2.1	47.7*
O=C(Cn1c(CSc2ccccc2)nc2ccccc21)Nc1ccccc1	1.1	nt	nt	nt	nt	-8.4	nt
Oc1ccc(/C=N/N=C/c2ccc(O)c(O)c2)cc1O	nt	0.403	-0.3	59.7*	1	nt	63.6*
COc1ccc(S(=O)(=O)N2CCCC2c2cccs2)cc1 (configuration not stated)	nt	0.947	18.9	5.3	0.811	nt	nt
CCCCCCc1ccc(N2C[C@H](Cc3ccccc3)[C@@H](CC(=O)NCc3ccc(OC)cc3)C2=O)cc1	nt	2	14.5	-99.5	0.855	nt	nt
Cc1cc(O)c2c(c1O)C(=O)[C@]13C(=C2O)C(=O)[C@@H]2[C@@H](O)[C@H]1[C@@H]1[C@H](O)[C@H]3C(=O)C3=C(O)c4c(O)cc(C)c(O)c4C(=O)[C@]312	nt	0.532	4.7	46.8*	0.953	nt	41.1*
COc1cc(CNc2ncnc3c2[nH]c2ccc(C)cc23)cc(OC)c1	nt	3.12*	-69.0	-211.6	1.69	nt	-197.0
CC(=O)c1cccc(CN2CCC(n3nccc3NC(=O)CCCc3ccccc3)CC2)c1	nt	1.1	-23.4	-10.3	1.23	nt	nt
CC(=O)NN1C(=O)/C(=C\c2ccc(Br)o2)SC1=S	0.9	0.398	3.0	60.2*	0.97	8.5	73.9*
C#CCOCCOCCOCCNc1nc(N2CCN(C(=O)CCCCCCCCCCNC(=O)[C@@H](CCSC)n3cc(CCO)nn3)CC2)nc(N2CCN(C(=O)CCCCCCCCCCNC(=O)[C@H](CCCN=C(N)N)n3cc(C[C@@H](C)CC)nn3)CC2)n1	nt	7.73*	-58.4	i	1.58	nt	i
COc1ccc(CNC(=O)c2cc(-c3ccccc3O)n[nH]2)cc1	1	1.54	6.1	-54.1	0.939	-4.6	nt
SMILES	bIAP activator	mIAP act	hIAP block	mIAP inh	hIAP act	bIAP inh	mIAP inh confirm
Cc1ccc(C(=O)Nc2nc(-c3ccco3)c(-c3ccco3)s2)o1	nt	0.36	-13.3	64.0*	1.13	nt	68.4*
CNC(=O)N(O)C1N(/N=C/c2ccccc2O)C(=S)SC1(C)C (configuration not stated)	nt	0.96	-5.5	4.0	1.05	nt	nt
Cn1nc([N+](=O)[O-])nc1S(C)(=O)=O	1	0.562	-13.3	43.8*	1.13	-3.9	58.9*
Cc1ccc(S(=O)(=O)N(C)C[C@@H]2Oc3ccc(NC(=O)Cn4cnnn4)cc3C(=O)N([C@@H](C)CO)C[C@H]2C)cc1	nt	0.999	14.7	0.1	0.853	nt	nt
COc1ccc(S(=O)(=O)N(C)C[C@H]2Oc3ccc(NC(=O)Cc4ccccc4)cc3C(=O)N([C@H](C)CO)C[C@@H]2C)cc1	nt	1.28	-1.1	-28.4	1.01	nt	nt
O=C(Nc1ccc(F)c(Cl)c1)C1CC(=O)n2c(nc3ccccc32)N1 (configuration not stated)	1.3	2.83*	-88.6	-182.5	1.89	-30.3	-141.9
CCCCN1C(=O)/C(=C/C=C2\N(C)c3ccccc3C2(C)C)SC1=S	0.5	0.486	23.3	51.4*	0.767	nt	43.4*
C#CCOCCOCCOCCNc1nc(N2CCN(C(=O)CCCCCCCCCCNC(=O)[C@H]([C@@H](C)CC)n3cc(CCCCN=C(N)N)nn3)CC2)nc(N2CCN(C(=O)CCCCCCCCCCNC(=O)[C@H]([C@@H](C)CC)n3cc(CCCCN=C(N)N)nn3)CC2)n1	nt	10.3*	-46.8	i	1.47	nt	i
Cc1ccc(C)c(NC(=O)CCNS(=O)(=O)c2ccc3[nH]c(=O)oc3c2)c1	nt	0.301	-3.5	69.9*	1.03	nt	82.3*
Cc1cc(C)cc(NC(=O)NCc2c(-c3ccccc3)noc2C)c1	nt	4.7*	-3.7	-369.9	1.04	nt	-173.2
COc1ccc(O)c(/C=N/n2c(-c3ccco3)csc2=Nc2cccnc2)c1	0.9	0.873	7.2	12.7	0.928	9.5	nt
OC[C@@H]1[C@@H](c2ccc(Cl)cc2)C(c2cccc(Cl)c2)=NN1c1ccccc1	nt	2.33*	nt	-133.3	nt	nt	-119.8
O=C1/C(=C\c2ccco2)SC(=S)N1c1ccc(O)cc1	0.9	0.222	0.8	77.8*	0.992	8.1	77.3*
Cc1cc(/C=C2\SC(=S)NC2=O)c(C)n1-c1ccccc1	nt	0.566	13.5	43.4*	0.865	nt	48.3*
C#CCOCCOCCOCCNc1nc(N2CCN(C(=O)CCCCCCCCCCNC(=O)[C@H](CCCCN)n3cc(C)nn3)CC2)nc(N2CCN(C(=O)CCCCCCCCCCNC(=O)[C@H](CCCN=C(N)N)n3cc(C[C@@H](C)CC)nn3)CC2)n1	nt	3.15*	-27.6	-214.8	1.27	nt	-295.1
Cc1onc(-c2ccccc2)c1CNC(=O)Nc1ccc(F)cc1F	nt	1.44	-19.1	-44.1	1.19	nt	nt
CC(Sc1ccc(S(=O)(=O)N2CCCCCC2)cn1)C(N)=O (configuration not stated)	nt	1	2.5	-0.3	0.975	nt	nt

Screens as filed in PubChem BioAssay.
